Assay results reported in ChEMBL document CHEMBL1649446, “Comparative antipneumococcal activities of sulopenem and other drugs” (2009).

Tests used:
Type in all cases: functional
Streptococcus pneumoniae [1] = test: Antimicrobial activity against Streptococcus pneumoniae isolate 33 by agar dilution method
Summary of the method: (§1)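 Agar dilution MIC on Mueller-Hinton agar with 5% sheep blood, inocula 10^4 CFU/spot; amoxicillin-clavulanate combined 1:2; S. pneumoniae ATCC 49619 quality control each run.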

Streptococcus pneumoniae [2] = test: Antimicrobial activity against Streptococcus pneumoniae isolate 1384 by agar dilution method; summary of the method: as §1
Streptococcus pneumoniae [3] = test: Antimicrobial activity against Streptococcus pneumoniae 3 by time-kill analysis
Summary of the method: (§2)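 Time-kill in cation-adjusted Mueller-Hinton broth with 5% lysed horse blood; inocula 5 × 105 to 5 × 10^6 CFU/ml; drugs at MIC, 2× and 4× MIC; 35°C shaking water bath; viable counts at 0, 3, 6, 12, 24 h. Bactericidal = ≥3 log10 CFU/ml (99.9%) drop from original inoculum; 90%/99%/99.9% killing scored per strain.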

Streptococcus pneumoniae [4] = test: Antimicrobial activity against Streptococcus pneumoniae isolate 2688 by agar dilution method; summary of the method: as §1
Streptococcus pneumoniae [5] = test: Antimicrobial activity against Streptococcus pneumoniae 8 by time-kill analysis; summary of the method: as §2
Streptococcus pneumoniae [6] = test: Antimicrobial activity against Streptococcus pneumoniae isolate 1424 by agar dilution method; summary of the method: as §1
Streptococcus pneumoniae [7] = test: Antimicrobial activity against Streptococcus pneumoniae isolate 4747 by agar dilution method; summary of the method: as §1
Streptococcus pneumoniae [8] = test: Antimicrobial activity against Streptococcus pneumoniae 12 by time-kill analysis; summary of the method: as §2
Streptococcus pneumoniae [9] = test: Antimicrobial activity against Streptococcus pneumoniae isolate 2617 by agar dilution method; summary of the method: as §1
Streptococcus pneumoniae [10] = test: Antimicrobial activity against Streptococcus pneumoniae isolate 1147 by agar dilution method; summary of the method: as §1
Streptococcus pneumoniae [11] = test: Antimicrobial activity against Streptococcus pneumoniae isolate 3481 by agar dilution method; summary of the method: as §1
Streptococcus pneumoniae [12] = test: Antimicrobial activity against Streptococcus pneumoniae 2 by time-kill analysis; summary of the method: as §2
Streptococcus pneumoniae [13] = test: Antimicrobial activity against penicillin-resistant Streptococcus pneumoniae by agar dilution method; summary of the method: as §1
Streptococcus pneumoniae [14] = test: Antimicrobial activity against Streptococcus pneumoniae 11 by time-kill analysis; summary of the method: as §2
Streptococcus pneumoniae [15] = test: Antimicrobial activity against penicillin-intermediate Streptococcus pneumoniae by agar dilution method
Streptococcus pneumoniae [16] = test: Antimicrobial activity against Streptococcus pneumoniae 9 by time-kill analysis
Summary of the method: (§3)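 Time-kill in cation-adjusted Mueller-Hinton broth with 5% lysed horse blood; inocula 5 × 105 to 5 × 10^6 CFU/ml; drugs at MIC, 2× and 4× MIC; 35°C shaking water bath; viable counts at 0, 3, 6, 12 and 24 h. Bactericidal if ≥3 log10 CFU/ml (99.9%) reduction from original inoculum; 90% and 99% killing also scored.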

Streptococcus pneumoniae [17] = test: Antimicrobial activity against Streptococcus pneumoniae isolate 1397 by agar dilution method; summary of the method: as §1
Streptococcus pneumoniae [18] = test: Antimicrobial activity against Streptococcus pneumoniae isolate 2880 by agar dilution method; summary of the method: as §1
Streptococcus pneumoniae [19] = test: Antimicrobial activity against Streptococcus pneumoniae isolate 1564 by agar dilution method
Streptococcus pneumoniae [20] = test: Antimicrobial activity against Streptococcus pneumoniae 7 by time-kill analysis; summary of the method: as §2
Streptococcus pneumoniae [21] = test: Antimicrobial activity against Streptococcus pneumoniae isolate 3458 by agar dilution method
Streptococcus pneumoniae [22] = test: Antimicrobial activity against Streptococcus pneumoniae isolate 3455 by agar dilution method
Streptococcus pneumoniae [23] = test: Antimicrobial activity against Streptococcus pneumoniae isolate 1055 by agar dilution method
Streptococcus pneumoniae [24] = test: Antimicrobial activity against penicillin-susceptible Streptococcus pneumoniae by agar dilution method
Streptococcus pneumoniae [25] = test: Antimicrobial activity against Streptococcus pneumoniae 19A by agar dilution method; summary of the method: as §1
Streptococcus pneumoniae [26] = test: Antimicrobial activity against Streptococcus pneumoniae isolate 1394 by agar dilution method
Streptococcus pneumoniae [27] = test: Antimicrobial activity against Streptococcus pneumoniae isolate 1146 by agar dilution method; summary of the method: as §1
Streptococcus pneumoniae [28] = test: Antimicrobial activity against Streptococcus pneumoniae isolate 3346 by agar dilution method
Streptococcus pneumoniae [29] = test: Antimicrobial activity against Streptococcus pneumoniae isolate 37 by agar dilution method; summary of the method: as §1
Streptococcus pneumoniae [30] = test: Antimicrobial activity against Streptococcus pneumoniae isolate 24 by agar dilution method
Streptococcus pneumoniae [31] = test: Antimicrobial activity against Streptococcus pneumoniae 6 by time-kill analysis; summary of the method: as §2
Streptococcus pneumoniae [32] = test: Antimicrobial activity against Streptococcus pneumoniae isolate 4755 by agar dilution method; summary of the method: as §1
Streptococcus pneumoniae [33] = test: Antimicrobial activity against Streptococcus pneumoniae isolate 3681 by agar dilution method; summary of the method: as §1
Streptococcus pneumoniae [34] = test: Antimicrobial activity against Streptococcus pneumoniae isolate 3587 by agar dilution method
Streptococcus pneumoniae [35] = test: Antimicrobial activity against Streptococcus pneumoniae isolate 3263 by agar dilution method
Streptococcus pneumoniae [36] = test: Antimicrobial activity against Streptococcus pneumoniae 10 by time-kill analysis; summary of the method: as §2
Streptococcus pneumoniae [37] = test: Antimicrobial activity against Streptococcus pneumoniae isolate 3374 by agar dilution method; summary of the method: as §1
Streptococcus pneumoniae [38] = test: Antimicrobial activity against Streptococcus pneumoniae isolate 3791 by agar dilution method; summary of the method: as §1
Streptococcus pneumoniae [39] = test: Antimicrobial activity against Streptococcus pneumoniae 5 by time-kill analysis; summary of the method: as §3
Streptococcus pneumoniae [40] = test: Antimicrobial activity against Streptococcus pneumoniae 4 by time-kill analysis; summary of the method: as §2
Streptococcus pneumoniae [41] = test: Antimicrobial activity against Streptococcus pneumoniae isolate 2874 by agar dilution method; summary of the method: as §1
Streptococcus pneumoniae [42] = test: Antimicrobial activity against Streptococcus pneumoniae isolate 3275 by agar dilution method; summary of the method: as §1
Streptococcus pneumoniae [43] = test: Antimicrobial activity against Streptococcus pneumoniae isolate 2686 by agar dilution method; summary of the method: as §1
Streptococcus pneumoniae [44] = test: Antimicrobial activity against Streptococcus pneumoniae 1 by time-kill analysis; summary of the method: as §3
Streptococcus pneumoniae [45] = test: Antimicrobial activity against Streptococcus pneumoniae isolate 3412 by agar dilution method; summary of the method: as §1
Streptococcus pneumoniae [46] = test: Antimicrobial activity against Streptococcus pneumoniae isolate 3260 by agar dilution method
Streptococcus pneumoniae [47] = test: Antimicrobial activity against Streptococcus pneumoniae isolate 3282 by agar dilution method

CO/N=C(\C(=O)N[C@@H]1C(=O)N2C(C(=O)O)=C(COC(N)=O)CS[C@H]12)c1ccco1 [CEFUROXIME]
1 µg/mL: MIC (Streptococcus pneumoniae [3])
0.016 µg/mL: MIC (Streptococcus pneumoniae [12])
8 µg/mL: MIC (Streptococcus pneumoniae [5]) | MIC (Streptococcus pneumoniae [7]) | MIC (Streptococcus pneumoniae [10]) | MIC (Streptococcus pneumoniae [11]) | MIC (Streptococcus pneumoniae [17]) | MIC (Streptococcus pneumoniae [21]) | MIC50 (Streptococcus pneumoniae [25]) | MIC (Streptococcus pneumoniae [27]) | MIC (Streptococcus pneumoniae [32]) | MIC (Streptococcus pneumoniae [34]) | MIC (Streptococcus pneumoniae [37]) | MIC (Streptococcus pneumoniae [38]) | MIC (Streptococcus pneumoniae [41])
4 µg/mL: MIC (Streptococcus pneumoniae [1]) | MIC (Streptococcus pneumoniae [2]) | MIC (Streptococcus pneumoniae [8]) | MIC (Streptococcus pneumoniae [9]) | MIC50 (Streptococcus pneumoniae [13]) | MIC (Streptococcus pneumoniae [14]) | MIC90 (Streptococcus pneumoniae [15]) | MIC (Streptococcus pneumoniae [18]) | MIC (Streptococcus pneumoniae [20]) | MIC (Streptococcus pneumoniae [22]) | MIC (Streptococcus pneumoniae [23]) | MIC (Streptococcus pneumoniae [28]) | MIC (Streptococcus pneumoniae [29]) | MIC (Streptococcus pneumoniae [33]) | MIC (Streptococcus pneumoniae [35]) | MIC (Streptococcus pneumoniae [45]) | MIC (Streptococcus pneumoniae [46]) | MIC (Streptococcus pneumoniae [47])
0.125 µg/mL: MIC90 (Streptococcus pneumoniae [24])
32 µg/mL: MIC (Streptococcus pneumoniae [4])
64 µg/mL: MIC (Streptococcus pneumoniae [19])
0.25 µg/mL: MIC50 (Streptococcus pneumoniae [15]) | MIC (Streptococcus pneumoniae [16]) | MIC (Streptococcus pneumoniae [36])
16 µg/mL: MIC (Streptococcus pneumoniae [6]) | MIC90 (Streptococcus pneumoniae [13]) | MIC90 (Streptococcus pneumoniae [25]) | MIC (Streptococcus pneumoniae [26]) | MIC (Streptococcus pneumoniae [39]) | MIC (Streptococcus pneumoniae [40]) | MIC (Streptococcus pneumoniae [43])
0.03 µg/mL: MIC50 (Streptococcus pneumoniae [24]) | MIC (Streptococcus pneumoniae [44])
0.5 µg/mL: MIC (Streptococcus pneumoniae [31])
2 µg/mL: MIC (Streptococcus pneumoniae [30]) | MIC (Streptococcus pneumoniae [42])

C[C@@H](O)[C@H]1C(=O)N2C(C(=O)O)=C(S[C@H]3CC[S@@+]([O-])C3)S[C@H]12 [SULOPENEM]
0.12 µg/mL: MIC (Streptococcus pneumoniae [3]) | MIC (Streptococcus pneumoniae [16]) | MIC (Streptococcus pneumoniae [31])
0.016 µg/mL: MIC90 (Streptococcus pneumoniae [24])
1 µg/mL: MIC (Streptococcus pneumoniae [1]) | MIC (Streptococcus pneumoniae [4]) | MIC (Streptococcus pneumoniae [5]) | MIC (Streptococcus pneumoniae [10]) | MIC (Streptococcus pneumoniae [14]) | MIC (Streptococcus pneumoniae [20]) | MIC (Streptococcus pneumoniae [21]) | MIC (Streptococcus pneumoniae [22]) | MIC50 (Streptococcus pneumoniae [25]) | MIC (Streptococcus pneumoniae [27]) | MIC (Streptococcus pneumoniae [29]) | MIC (Streptococcus pneumoniae [39]) | MIC (Streptococcus pneumoniae [41]) | MIC (Streptococcus pneumoniae [43])
0.06 µg/mL: MIC50 (Streptococcus pneumoniae [15]) | MIC (Streptococcus pneumoniae [36])
0.125 µg/mL: MIC (Streptococcus pneumoniae [42]) | MIC (Streptococcus pneumoniae [45])
2 µg/mL: MIC90 (Streptococcus pneumoniae [25])
0.25 µg/mL: MIC (Streptococcus pneumoniae [2]) | MIC (Streptococcus pneumoniae [7]) | MIC (Streptococcus pneumoniae [9]) | MIC (Streptococcus pneumoniae [11]) | MIC50 (Streptococcus pneumoniae [13]) | MIC90 (Streptococcus pneumoniae [15]) | MIC (Streptococcus pneumoniae [23]) | MIC (Streptococcus pneumoniae [33]) | MIC (Streptococcus pneumoniae [34]) | MIC (Streptococcus pneumoniae [35]) | MIC (Streptococcus pneumoniae [37]) | MIC (Streptococcus pneumoniae [38])
0.008 µg/mL: MIC (Streptococcus pneumoniae [12]) | MIC50 (Streptococcus pneumoniae [24]) | MIC (Streptococcus pneumoniae [44])
0.5 µg/mL: MIC (Streptococcus pneumoniae [6]) | MIC (Streptococcus pneumoniae [8]) | MIC90 (Streptococcus pneumoniae [13]) | MIC (Streptococcus pneumoniae [17]) | MIC (Streptococcus pneumoniae [18]) | MIC (Streptococcus pneumoniae [19]) | MIC (Streptococcus pneumoniae [26]) | MIC (Streptococcus pneumoniae [28]) | MIC (Streptococcus pneumoniae [30]) | MIC (Streptococcus pneumoniae [32]) | MIC (Streptococcus pneumoniae [40]) | MIC (Streptococcus pneumoniae [46]) | MIC (Streptococcus pneumoniae [47])
